Measurements: ChEMBL document CHEMBL1153856, “Synthesis and spectral characterization of a new class of N-(N-methylpiperazinoacetyl)-2,6-diarylpiperidin-4-ones: antimicrobial, analgesic and antipyretic studies” (2009)

Assays:
Assay type in all cases: functional
Rattus norvegicus [1] = assay: Antipyretic activity against brewer's yeast-induced hyperthermia in Wistar rat assessed as change in rectal temperature at 5 mg/kg, po after 90 mins
Procedure, shortened: (§1)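 Wistar rats of both sexes, 200–250 g, received brewer's yeast in normal saline sc. Rectal temperature was taken with a digital thermometer (precision 0.1 °C). At 18 h, rats whose temperature had risen 0.3–0.5 °C were selected. Test compounds (30 or 60 mg/kg) or indomethacin (5 mg/kg) were given orally in 1% CMC; controls received vehicle only. Temperature was measured at 30, 60, 90, 120 and 150 min, mean ± SEM.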

Rattus norvegicus [2] = assay: Antipyretic activity against brewer's yeast-induced hyperthermia in Wistar rat assessed as change in rectal temperature at 5 mg/kg, po after 60 mins; procedure, shortened: as §1
Rattus norvegicus [3] = assay: Antipyretic activity against brewer's yeast-induced hyperthermia in Wistar rat assessed as change in rectal temperature at 5 mg/kg, po after 120 mins; procedure, shortened: as §1
Rattus norvegicus [4] = assay: Antipyretic activity against brewer's yeast-induced hyperthermia in Wistar rat assessed as change in rectal temperature at 5 mg/kg, po after 30 mins; procedure, shortened: as §1
Rattus norvegicus [5] = assay: Antipyretic activity against brewer's yeast-induced hyperthermia in Wistar rat assessed as change in rectal temperature at 5 mg/kg, po after 150 mins; procedure, shortened: as §1

COc1ccc2c(c1)c(CC(=O)O)c(C)n2C(=O)c1ccc(Cl)cc1 [INDOMETHACIN]
Activity (Rattus norvegicus [1]): 37.8 °C | Activity (Rattus norvegicus [2]): 37.9 °C | Activity (Rattus norvegicus [3]): 37.7 °C | Activity (Rattus norvegicus [4]): 38.1 °C | Activity (Rattus norvegicus [5]): 37.5 °C
